Assay outcomes (PubChem BioAssay)
Myeloid diff 2: induction of myeloid progenitor differentiation, primary screen, cell-based, flow cytometry, MLPCN library. AID 624256, 2012. 360,000 compounds, 1% hits. calls only at 10 µM. ER-HoxA9 myeloid progenitors, lysozyme-GFP differentiation;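 active means normalized GFP-positive differentiation at or above the plate's own cutoff, the solvent-only control mean plus 3 SD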;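 further: cells exposed to compound for four days before flow analysis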
MT1-MMP act inh: blockers of MT1-MMP proenzyme processing, primary screen, HT1080 RFP-PRO-GFP cells, GFP/RFP fluorescence. GFP/RFP ratio change, % at 20 µM. 360,000 compounds, 0.061% hits. GFP/RFP ratio fluorescence, overnight; percent of plate control window, DMSO zero. AID 651647, 2012;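 active means GFP/RFP ratio change of at least 30% with cell ATP level not reduced by more than half and red fluorescence within 50% of control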
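Read-out: GFP/RFP fluorescence ratio; Test system: RFP-PRO-GFP reporter HT1080 cells; Compound dosing: single-point 20 µM compound, 1% DMSO; Times: overnight compound exposure at 37 °C.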
DAGLB inhibitor: DAGLB lipase inhibitors, primary screen, biochemical, fluorescence, HTS; AID 504411, 2011; 340,000 compounds, 0.059% hits; HEK293T DAGLB membrane lysate, EnzChek fluorogenic substrate; inhibition, % at 5.17 µM; Diacylglycerol lipase-beta (Homo sapiens), Q8NCG7; in the data active means inhibition above about 34%;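 further: 0% = enzyme with vehicle and 100% = wells lacking enzyme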
Target sequence (Q8NCG7 whole entry, looked up): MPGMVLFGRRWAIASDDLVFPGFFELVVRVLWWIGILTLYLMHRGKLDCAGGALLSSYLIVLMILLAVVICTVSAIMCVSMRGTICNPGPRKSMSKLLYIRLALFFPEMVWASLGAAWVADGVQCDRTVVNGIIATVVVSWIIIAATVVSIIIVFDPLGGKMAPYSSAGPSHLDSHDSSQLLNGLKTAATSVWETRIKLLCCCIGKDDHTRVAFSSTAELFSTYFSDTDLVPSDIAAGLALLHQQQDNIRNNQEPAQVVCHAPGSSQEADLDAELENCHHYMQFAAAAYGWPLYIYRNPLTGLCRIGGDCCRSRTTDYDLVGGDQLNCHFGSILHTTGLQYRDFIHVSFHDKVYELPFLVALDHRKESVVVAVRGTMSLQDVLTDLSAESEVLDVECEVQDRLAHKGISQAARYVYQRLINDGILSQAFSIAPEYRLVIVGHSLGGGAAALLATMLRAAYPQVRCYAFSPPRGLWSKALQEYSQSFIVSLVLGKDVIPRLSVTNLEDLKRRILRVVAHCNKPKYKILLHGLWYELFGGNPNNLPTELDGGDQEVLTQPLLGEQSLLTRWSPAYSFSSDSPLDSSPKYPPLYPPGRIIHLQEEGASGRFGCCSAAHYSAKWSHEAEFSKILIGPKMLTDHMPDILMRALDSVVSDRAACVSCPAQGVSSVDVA
CendR NRP1 mod: modulators of CendR peptide binding to NRP-1, primary screen, biochemical, fluorescence polarization, uHTS. inhibition, % at 25 µM. AID 602438, 2012. FAM-RPARPAR peptide binding to NRP-1. Neuropilin-1 (Homo sapiens), O14786. 360,000 compounds, 0.85% hits;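 active means inhibition or corrected inhibition above about 18%, plus a signal ratio from 0.5 to 1.5, limit read from the data, passing the limit was not always enough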
beta cell repl: inducers of MIN6 beta-cell proliferation, primary screen, ATP luminescence, uHTS | proliferation, % at 10 µM | MIN6 cells proliferation, ATPlite luminescence, 48 h; cells starved in 0.2% serum; 100% = growth in 10% serum | 330,000 compounds, 0.29% hits;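 active means compounds whose signal lies at least 3.5 SD above the mean of all wells on their plate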;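 further: 0% = DMSO-treated cells in low-serum medium and 100% = 10% serum control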
SENP1 FRET inh: human SENP1 catalytic domain inhibitors, primary screen, biochemical, FRET, uHTS; Sentrin-specific protease 1 (Homo sapiens), Q9P0U3; recombinant SENP1 catalytic domain, CyPet-SUMO1-YPet FRET cleavage; inhibition, % at 10 µM; 360,000 compounds, 0.21% hits;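 active means inhibition at least 30% at 10 µM, raw YFP signal under a set limit, fluorescence ratio 0.5 to 1.5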;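 further: 0% = enzyme with DMSO and 100% = no enzyme wells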
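Test system: recombinant human SENP1 catalytic domain, His6-tagged / Medium: pH 8 Tris buffer with EDTA, NaCl, BME, BSA, NP40, catalase / Also added: SUMO1 FRET substrate flanked by Cypet and Ypet, 25 nM / Times: 50 min reaction at room temperature / Signal: FRET, CFP and YFP emission / Control set: no-enzyme low control and enzyme-plus-DMSO high control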
* = called active by the depositor; i = inactive; ? = inconclusive; . = no result shown; + = active, no number; ! = not active in a repeat. Hits are enriched below; roughly 2.4% of the tested compounds scored in any of these assays.

SMILES	Myeloid diff 2	MT1-MMP act inh	DAGLB inhibitor	CendR NRP1 mod	beta cell repl	SENP1 FRET inh
Cc1ccc(-n2c(C)nn(Cc3ccc([N+](=O)[O-])cc3)c2=O)cc1	i	-0.5	0.6	8.8	-3.3	2.4
O=C(C(=O)N1CCN(c2ccc([N+](=O)[O-])cc2)CC1)c1cn(CC(=O)N2CCOCC2)c2ccccc12	i	-0.1	1.3	-1.0	-1.8	-7.8
CCCCn1c(-c2nonc2NC(=O)c2ccccc2Cl)nc2ccccc21	+	2.8	-0.4	2.2	.	1.1
O=[N+]([O-])c1ccc(COP(=O)(O)OCc2ccc([N+](=O)[O-])cc2)cc1	+!	-0.8	.	-4.5	-0.5	2.3
CCCCN(C=O)c1c(CC)nc2c(OCc3ccc(S(C)(=O)=O)cc3)cccn12	i	1.2	.	1.4	.	-5.1
Cc1ccc(O)c(N=Cc2sc3ccccc3c2Cl)c1	i	-2.6	1.3	-10.0	0.0	1.8
O=C(c1ncn(Cc2ccccc2)c1C(=O)N1CCc2ccccc2C1)N1CCc2ccccc2C1	i	-4.2	-1.1	29.5*	-3.8	-0.3
O=c1[nH]cnc2[nH]ncc12	i	2.5	3.1	1.8	-2.3	0.4
CCNc1c2c3c(cccc3n(C)c1=O)C(=O)c1ccccc1-2	.	.	.	.	2.1	.
CCN1CCSc2ccc(C(=O)NCc3ccccc3F)cc21	+	2.0	0.0	-5.3	0.9	-9.3
O=C1C(Cl)=C(NS(=O)(=O)c2ccc([N+](=O)[O-])cc2)C(=O)c2ccccc21	i	-6.1	27.3	25.8*	-5.8	3.4
Cc1cc(NC(=O)CSc2nnc(-c3c[nH]c4ccccc34)n2-c2ccc(Cl)cc2)no1	i	-5.8	4.1	-84.3	-1.2	0.9
CC(C)(C)OC(=O)n1cc(/C=N/NC(=O)c2ccco2)c2ccccc21	+	1.2	-2.4	4.5	3.3	-28.2
COc1cc(C(=O)NCC(c2cccs2)N2CCOCC2)cc(Br)c1OCc1ccccc1 (stereo unspecified)	i	-3.4	-3.5	-1.1	-5.8	-0.1
CCNS(=O)(=O)c1ccc(CCC(=O)NCc2ccncc2)cc1	.	1.3	-1.3	-1.0	-0.6	-0.5
CN=C1c2cc3cc(OC)ccc3n2CCN1C	+	-2.6	3.2	-4.0	-1.2	1.5
CC1(C(=O)NS(=O)(=O)c2ccccc2Cl)CCN1C(=O)CC1CC1 (stereo unspecified)	i	2.3	.	27.6*	.	1.9
CCOc1ccc(C(=O)Nc2cc3c(cc2N2CCCC2)n(CC)c(=O)n3CC)cc1OCC	.	7.0	1.1	-1.9	1.3	-4.5
C=CCNC(=O)C1CC2Cn3c(nc4cc5ccccc5cc43)C2N1C (stereo unspecified)	i	2.7	-1.7	18.9*	0.2	-3.4
COc1cccc(C2CC(c3cccs3)=NN2C(=O)CSC2=NN3CCCC(=O)N=C3S2)c1OC (stereo unspecified)	+	2.9	0.3	9.7	-1.5	-0.7
COc1ccc2cc1Oc1ccc(cc1)C[C@H]1c3c(cc(OC)c4c3Oc3c(ccc5c3[C@H](C2)N(C)CC5)O4)CCN1C	?	-2.6	-2.4	-0.3	-5.7	3.4
OCC[C@@H]1C[C@@H](O)[C@H](O)[C@@]2(CCCc3ccccc3O2)O1	i	-2.1	-1.4	24.9*	-0.7	1.5
CCN(CC)c1ccc2cc(NC(=O)CCC(=O)O)c(=O)oc2c1	.	-23.6	-7.8	50.0*	-2.5	-21.7
COCCN1C=C(C(=O)OC)C(c2ccccc2Cl)C(C(=O)OC)=C1	i	-2.1	-7.1	21.9*	-2.6	-39.5
Cc1ccc(S(=O)(=O)N2CCCCC2CCNC(=O)C(=O)NC2CCCC2)cc1 (stereo unspecified)	i	-8.6	0.1	8.4	-4.2	0.1
CCN(C(=O)COC(=O)CNC(=O)c1cccs1)c1c(N)n(Cc2ccccc2)c(=O)[nH]c1=O	i	-2.3	-3.3	1.2	.	-1.2
